Assay results published in publication PMC11559620 (Science Advances, 2024).
Changes are numbered by the printed parent chain. Names and notes keep the numbering of the source.

B1: NHX2: vacuolar exchanger; C-terminal residues G434 to P546 in Y2H (protein, UniProt Q56XP4 434-546, looked up, fragment)
chain: GMLTKPLIRYLMPHQKATTSTTSMLSDDSTPKSIHIPLLDGEQLDSFELPGSHQDVPRPNSLRGFLMRPTRTVHYYWRQFDDAFMRPVFGGRGFVPFVPGSPTERSSHDLSKP
B2: CML18: calmodulin-like protein of Arabidopsis, At3g03000 (protein)
chain: MSCDGGKPAPAKLGDEQLAELREIFRSFDQNKDGSLTELELGSLLRSLGLKPSQDQLDTLIQKADRNNNGLVEFSEFVALVEPDLVKCPYTDDQLKAIFRMFDRDGNGYITAAELAHSMAKLGHALTAEELTGMIKEADRDGDGCIDFQEFVQAITSAAFDNAWG
modifications: left off: cYFP (C-terminal half of YFP), C-terminal, kept
B3: CML18-D161N (protein, UniProt Q9M8U1 1-165, looked up, variant D161N)
Probable calcium-binding …: B2 chain with D161N
B4: NHX4: vacuolar exchanger; C-terminal residues T437 to C529 in Y2H (protein)
chain: TKPLVNYLLPQDASHNTGNRGKRTEPGSPKEDATLPLLSFDESASTNFNRAKDSISLLMEQPVYTIHRYWRKFDDTYMRPIFGGPRRENQPEC
modifications: left off: Gal4 DNA-binding domain (vector pGBKT7), end not stated, kept
B5: W502A: NHX1 mutant in the CBD (protein, UniProt Q68KI4 1-538, looked up, variant W502A)
Sodium/hydrogen exchanger 1: MLDSLVSKLPSLSTSDHASVVALNLFVALLCACIVLGHLLEENRWMNESITALLIGLGTGVTILLISKGKSSHLLVFSEDLFFIYLLPPIIFNAGFQVKKKQFFRNFVTIMLFGAVGTIISCTIISLGVTQFFKKLDIGTFDLGDYLAIGAIFAATDSVCTLQVLNQDETPLLYSLVFGEGVVNDATSVVVFNAIQSFDLTHLNHEAAFHLLGNFLYLFLLSTLLGAATGLISAYVIKKLYFGRHSTDREVALMMLMAYLSYMLAELFDLSGILTVFFCGIVMSHYTWHNVTESSRITTKHTFATLSFLAETFIFLYVGMDALDIDKWRSVSDTPGTSIAVSSILMGLVMVGRAAFVFPLSFLSNLAKKNQSEKINFNMQVVIWWSGLMRGAVSMALAYNKFTRAGHTDVRGNAIMITSTITVCLFSTVVFGMLTKPLISYLLPHQNATTSMLSDDNTPKSIHIPLLDQDSFIEPSGNHNVPRPDSIRGFLTRPTRTVHYYARQFDDSFMRPVFGGRGFVPFVPGSPTERNPPDLSKA
B6: H285L (protein, UniProt Q68KI4 1-538, looked up, variant H285L)
Sodium/hydrogen exchanger 1: B5 Sodium/hydrogen exchanger 1 with H285L, A502W
B7: Y286A (protein, UniProt Q68KI4 1-538, looked up, variant Y286A)
Sodium/hydrogen exchanger 1: B5 Sodium/hydrogen exchanger 1 with Y286A, A502W
B8: H479L: NHX1 mutant outside the CBD, control (protein, UniProt Q68KI4 1-538, looked up, variant H479L)
Sodium/hydrogen exchanger 1: B5 Sodium/hydrogen exchanger 1 with H479L, A502W
B9: D506A: NHX1 mutant in the CBD (protein, UniProt Q68KI4 1-538, looked up, variant D506A)
Sodium/hydrogen exchanger 1: B5 Sodium/hydrogen exchanger 1 with A502W, D506A
B10: H499L: NHX1 mutant within the CBD (protein, UniProt Q68KI4 1-538, looked up, variant H499L)
Sodium/hydrogen exchanger 1: B5 Sodium/hydrogen exchanger 1 with H499L, A502W
B11: H479L-H499L (protein, UniProt Q68KI4 1-538, looked up, variant H479L H499L)
Sodium/hydrogen exchanger 1: B5 Sodium/hydrogen exchanger 1 with H479L, H499L, A502W

Assays:
[1] = test system: CML18; assay: Yeast two-hybrid assay, interaction with CML18; format: cell-based, Arabidopsis; conditions: for interaction with CML18 (Y2H): C-terminal cytosolic fragments, selective YNB media
Summary of the method: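 Strain AH109 was cotransformed with NHX C-terminal fragments in pGBKT7 (GAL4 BD) and CML17 or CML18 in pGADT7 (GAL4 AD), selected on YNB-Trp-Leu. Cultures were grown at 28°C to saturation (OD600 ~2), then 5-μl drops of 10-fold dilutions were spotted on YNB-Trp-Leu, -His-Trp-Leu and -Ade-Trp-Leu. Plates were incubated at 28°C for 3–4 days. p53/pSV40 served as positive control, empty vectors as negative.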

[2] = test system: yeast vacuoles; assay: Vacuolar pH of yeast by BCECF-AM; format: cell-based, Saccharomyces cerevisiae; conditions: n = 8
[3] = test system: CML18; assay: Bimolecular fluorescence complementation, interaction with CML18; format: cell-based, Arabidopsis; conditions: leaves of N. benthamiana
Summary of the method: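 Agrobacterium GV3101 carrying BiFC constructs was co-infiltrated with a p19-transformed strain into 5- to 6-week-old N. benthamiana leaves. Full-length NHX1 or NHX2 and CML18 were each fused to complementary halves of eYFP. Empty pSPYCE(M) served as negative control. The lower epidermis was imaged by confocal microscopy (515-nm laser, 60× objective) under constant imaging settings, using a YFP filter.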

[4] = test system: AXT3K strain; assay: Complementation assay, hygromycin B resistance of yeast AXT3K; format: cell-based, Saccharomyces cerevisiae; conditions: YPD + HygB (50 μg/ml), 30°C
[5] = test system: C terminus of NHX1; assay: Yeast two-hybrid assay, dimerization with C terminus of NHX1; format: cell-based, Arabidopsis; conditions: fig. S2; cytosolic C-terminal domains
[6] = Far-UV circular dichroism of CML18; format: physicochemical
Summary of the method: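 CML18 was decalcified by dialysis against 20 mM EGTA, then re-dialysed into EGTA-free buffer C (20 mM MES pH 6.3, 80 mM KCl, 5 mM NaCl, 2 mM DTT) or buffer D (same, with 20 mM tris pH 8.3). Far-UV CD spectra (320–202 nm) were recorded at 0.2 mg/ml, 20°C, 1.0-mm quartz cuvette, with 180 μM Ca2+ or 18 μM EGTA.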

[7] = Tryptophan; format: physicochemical
Summary of the method: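 Decalcified CML18 was dialysed into buffer C (20 mM MES pH 6.3) or D (20 mM tris pH 8.3), both with 80 mM KCl, 5 mM NaCl, 2 mM DTT. Samples of 10 μl at 25 μM were loaded into UV capillaries and heated from 35 to 95°C at […]. The initial Trp emission ratio (350/330 nm) was taken at the start. For Ca2+ titrations, 20 μM EGTA was kept constant.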

[8] = test system: NHX1; conditions: ref [15]; cited from earlier work

Row | Molecule | interaction with CML18 (Y2H) [1] | vacuolar pH (pHvac) [2] | HygB resistance / protein activity in AXT3K [4] | other results
1 | NHX1∆CBD: NHX1 with the CBD deleted (residues S486 to G516) | tested negative | overly acidic | – | interaction with CML18 (BiFC) [3]: lost the interaction with CML18
2 | B1 | strongly | – | suppressed the HygB sensitivity | interaction with CML18 (BiFC) [3]: interacted with CML18; homodimerization / heterodimerization (Y2H) [5]: positive results
3 | B2 | – | – | – | CD spectrum change upon addition of Ca2+ or EGTA ([6]; 180 μM Ca2+ or 18 μM EGTA, pH 6.3 and 8.3): no noticeable changes in the spectrum; CD peak at 222 nm ([6]; pH 6.3 compared to pH 8.3, 0.2 mg/ml, 20°C): clear increase of the peak at 222 nm at pH 6.3 compared to pH 8.3; W164 fluorescence red shift ([7]; pH 6.3 versus pH 8.3, 350/330 nm, 25 μM CML18): remarkable red shift; effect on K+/H+ and Na+/H+ exchange rates of NHX1 [8]: inhibition; effect on K+/H+ transport by NHX1 [8]: inhibit
4 | B3 | – | – | – | far-UV CD spectrum compared with WT at pH 6.3 ([6]; fig. S6): nearly identical to that of the WT protein at pH 6.3; 350-nm/330-nm emission ratio, pH dependence ([7]; pH 6.3 and 8.3): remained constant regardless of pH
5 | B4 | strongly | – | – | –
6 | B5 | essential for the interaction | – | inactive | –
7 | B6 | – | – | inactive | –
8 | B7 | – | – | inactive | –
9 | B8 | – | no substantial differences | supported grow | –
10 | B9 | essential for the interaction | – | inactive | –
11 | B10 | not as strong as with the WT NHX1 | no substantial differences | supported grow | growth of cells coexpressing CML18 (Y2H) ([1]; YNB-His): able to grow; growth of cells coexpressing CML18 (Y2H) ([1]; YNB-His-Ade): not in the more stringent media YNB-His-Ade
12 | B11 | – | no substantial differences | supported grow | –
